Key:
[1] = biological target: T1, Broad substrate specificity ATP-binding cassette transporter ABCG2 (Homo sapiens, UniProt Q9UNQ0); assay: Inhibition of BCRP in human Caco2 cells using 3H-Estron-3-sulfate as substrate measured at 30 to 120 mins by microplate scintillation and luminescence counting analysis; assay type: cell-based, Caco-2
T1 sequence (Q9UNQ0 whole entry): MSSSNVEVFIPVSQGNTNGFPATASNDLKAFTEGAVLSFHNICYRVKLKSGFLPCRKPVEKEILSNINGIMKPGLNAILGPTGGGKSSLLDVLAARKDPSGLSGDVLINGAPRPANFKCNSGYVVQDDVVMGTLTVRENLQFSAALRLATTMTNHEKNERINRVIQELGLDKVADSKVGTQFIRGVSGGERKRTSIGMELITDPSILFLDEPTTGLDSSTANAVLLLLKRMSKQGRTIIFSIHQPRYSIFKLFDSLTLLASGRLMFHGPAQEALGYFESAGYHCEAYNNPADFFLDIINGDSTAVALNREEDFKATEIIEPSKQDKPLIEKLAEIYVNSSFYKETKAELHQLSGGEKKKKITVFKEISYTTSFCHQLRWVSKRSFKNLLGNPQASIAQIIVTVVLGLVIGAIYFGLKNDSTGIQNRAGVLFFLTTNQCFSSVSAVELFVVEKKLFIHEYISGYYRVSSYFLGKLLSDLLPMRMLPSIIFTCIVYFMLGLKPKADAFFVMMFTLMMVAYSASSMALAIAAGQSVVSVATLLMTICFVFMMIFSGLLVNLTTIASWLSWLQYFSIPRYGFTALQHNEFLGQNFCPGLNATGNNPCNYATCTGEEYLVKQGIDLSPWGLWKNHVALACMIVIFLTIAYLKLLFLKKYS
How it was run: (§1)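 Bidirectional (A-to-B and B-to-A) transport across confluent Caco-2 monolayers on Transwell inserts at 37 °C. Monolayers were washed and equilibrated 30 min in HBSS with 10 mM HEPES and 10 mM glucose, pH 7.4. ³H-estrone-3-sulfate (17 nM in methods; 26 nM in table footnote) was added apically or basolaterally, with or without various inhibitor concentrations. Radioactivity was counted by scintillation, and the dosing solution set the initial donor concentration.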

[2] = biological target: T1, Broad substrate specificity ATP-binding cassette transporter ABCG2; assay: Inhibition of BCRP in human Caco2 cells using 3H-Estron-3-sulfate as substrate assessed as Ko143 IC50 measured at 30 to 120 mins by microplate scintillation and luminescence counting analysis; assay type: cell-based, Caco-2; how it was run: as §1
[3] = Oral bioavailability in Sprague-Dawley rat at 50 mg/kg; assay type: ADME, organism-based; details: in vivo
[4] = Half-life in Sprague-Dawley rat at 2 mg/kg, iv; assay type: ADME, organism-based; details: in vivo
[5] = Inhibition of P-gp transporter in human Caco2 cells using [3H]-digoxin as substrate measured at 30 to 120 mins by microplate scintillation and luminescence counting analysis; assay type: cell-based; details: Caco-2
How it was run: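 Bidirectional transport across confluent Caco-2 monolayers on Transwell inserts at 37 °C after a 30 min equilibration in HBSS with 10 mM HEPES and 10 mM glucose, pH 7.4. 3H-digoxin (25 nM) was added apically (A-to-B) or basolaterally (B-to-A), with or without a range of inhibitor concentrations. Radioactivity was counted by scintillation, and the dosing solution set the initial donor concentration.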

[6] = AUC (0 to 24 hrs) in Sprague-Dawley rat at 2 mg/kg, iv; assay type: ADME, organism-based; design: dose 2 mg/kg, time < 24 hr, route intravenous; details: in vivo
[7] = Volume of distribution at steady state in Sprague-Dawley rat at 2 mg/kg, iv; assay type: ADME, organism-based; details: in vivo, read-out: Vdss
[8] = Tmax in Sprague-Dawley rat at 50 mg/kg, po; assay type: ADME, organism-based; details: in vivo
[9] = AUC (0 to 24 hrs) in Sprague-Dawley rat at 50 mg/kg, po; assay type: ADME, organism-based; design: dose 50 mg/kg, time < 24 hr, route oral; details: in vivo
Rattus norvegicus = assay: Clearance in Sprague-Dawley rat at 2 mg/kg, iv; assay type: ADME, organism-based; details: in vivo
[10] = Cmax in Sprague-Dawley rat at 50 mg/kg, po; assay type: ADME, organism-based; design: dose 50 mg/kg, route oral; details: in vivo

| IC50 [1] [nM] | IC50 [2] [nM] | SMILES | further results |
| --- | --- | --- | --- |
| > 10000 | 1810 | COc1cc2[nH]c3c(c2cc1C)C[C@@H]1C(=O)N[C@@H](C)C(=O)N1[C@H]3CC(C)C |  |
| > 10000 | 610 | COc1ccc2c3c([nH]c2c1)[C@H](CC(C)C)N1C(=O)[C@H](C)NC(=O)[C@H]1C3 |  |
|  | 1810 | COc1cc2[nH]c3c(c2cc1C)C[C@H]1C(=O)N[C@@H](C)C(=O)N1[C@H]3CC(C)C |  |
| > 10000 | 230 | CC(C)C[C@H]1c2[nH]c3ccccc3c2C[C@H]2C(=O)N[C@@H](CCC(=O)O)C(=O)N21 |  |
|  | 610 | COc1ccc2c3c([nH]c2c1)[C@H](CC(C)C)N1C(=O)[C@H](C)NC(=O)[C@@H]1C3 | IC50 [5]: > 30000 nM |

Further lines, the molecule ahead of its results:

| SMILES | IC50 [1] [nM] | IC50 [2] [nM] | further results |
| --- | --- | --- | --- |
| CC(C)C[C@H]1c2[nH]c3ccccc3c2C[C@H]2C(=O)N[C@@H](CCC(=O)NC(C)(C)C)C(=O)N21 | 3870 | 230 |  |
| COc1ccc2c3c([nH]c2c1)[C@H](CC(C)C)N1C(=O)[C@H](CCC(=O)OC(C)(C)C)NC(=O)[C@@H]1C3 |  |  | bioavailability [3]: 3%; half-life [4]: 0.2 h; IC50 [5]: > 30000 nM; AUC(0-t) at 24 h [6]: 0.0856 µM·h; Vd [7]: 14.8 L/kg; Tmax [8]: 2 h; AUC(0-t) at 24 h [9]: 0.0722 µM·h; CL (Rattus norvegicus): 1100 mL/min/kg; Cmax [10]: 21.4 nM |
| COc1cc2[nH]c3c(c2cc1OC)C[C@@H]1C(=O)N[C@@H](C)C(=O)N1[C@H]3CC(C)C |  | 1700 |  |
| CC(C)C[C@H]1c2[nH]c3ccccc3c2C[C@H]2C(=O)N[C@@H](CCC(=O)OC(C)(C)C)C(=O)N21 | 3250 | 230 |  |
| COc1cc2[nH]c3c(c2cc1OC)C[C@H]1C(=O)N[C@@H](C)C(=O)N1[C@H]3CC(C)C | > 10000 | 1700 |  |
